Reference: ChEMBL document CHEMBL4513216, “Probing the Open Global Health Chemical Diversity Library for Multistage-Active Starting Points for Next-Generation Antimalarials” (ACS Infect Dis, 2020)

experiment: Toxicity liver stage against HepG2, at 10uM; format: cell-based; set-up: test concentration 10 uM, cell line HepG2-A16-CD81EGFP; settings: human, HepG2-A16-CD81EGFP cells; read-out: INHIBITION
Method in brief: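 Uninfected HepG2-A16-CD81EGFP cells, 3 × 10^3 per well, 1536-well, plated on prespotted compound at 10 μM final, parasite-free screening media added to match infected plates; puromycin 10 μM positive, DMSO 0.5% negative; run in parallel with 48 h PbLuc assay at 37 °C, 5% CO2; viability by CellTiter-Glo luminescence, normalized to controls.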

| SMILES | cytotoxicity at 10 µM |
| --- | --- |
| CN(CC(=O)N1CCc2[nH]c3ccc(F)cc3c2C1)CC1OCCO1 | 6.19% |
| Cc1nc(N2CCN(C)CC2)ncc1C(=O)N1CCN(C)CC1 | 3.85% |
| COc1ccc(C(=O)N2CC(=O)N(C3CCC3)CC(O)C2)cc1OC (stereo unspecified) | 4.35% |
| O=C(O)Cn1ccc(=O)c2cc(Cl)ccc21 | -17.1% |
| CN1C(=O)COc2cc(NC(=O)CCc3nc4cccnc4[nH]3)ccc21 | -4.13% |
| Cc1ccc(C)c(S(=O)(=O)NCCNc2ccc(-n3cccc3)nn2)c1 | 1.77% |
| Cc1ccc(C(=O)N2CCC3(CCN(Cc4ccccn4)C3=O)C2)cn1 (stereo unspecified) | -145% |
| Cc1c(Cc2ccccc2)c(O)nc2nc(N3CCOCC3)nn12 | 9.76% |
| COC(=O)c1cccc(NS(=O)(=O)c2cnc(NC(C)=O)s2)c1 | 7.21% |
| Cc1cn[nH]c1C1COCCN1C(=O)c1cc(F)ccc1F (stereo unspecified) | -0.658% |
| COCC(=O)N1CCCCC1c1nc(CN(C)C(C)=O)cc(N(C)C)n1 (stereo unspecified) | 3.37% |
| CCNC(=O)C1(Cc2cc(-c3ccc(C)cc3)no2)CCCN(C)C1 (stereo unspecified) | 7.9% |
| CNC(=O)C1CN(c2ccnc(C)n2)CCN(C2CCOCC2)C1 (stereo unspecified) | -0.762% |
| COCC(=O)N1CCCCC1c1nc(C)c2c(n1)N(CC1CC1)C(=O)C2 (stereo unspecified) | 10.5% |
| CCCNS(=O)(=O)c1cc2c3c(c1)c(C)cc(=O)n3CCC2 | 3.94% |
| O=C(O)c1ccccc1-n1cnc(CN2CCCc3ccccc32)c1 | 6.58% |
| CN(C)C(=O)Cn1c(C2CC2)c(CN2CCSCC2)c2cccnc21 | 4.06% |
| Cc1cc(-c2c[nH]nc2C2CCCCN2C(=O)c2ccccc2)on1 (stereo unspecified) | 7.9% |
| Nc1nccc(C2CCCN(CC3CC3)C2)n1 (stereo unspecified) | 0.631% |
| Cn1cc(CN2CCOC(c3nccnc3-c3cccc(F)c3)C2)cn1 (stereo unspecified) | 8.12% |
| O=C(C1CC1)N1CCC(c2nc(O)c3c(n2)CCN(C2CCCC2)C3)C1 (stereo unspecified) | 4.66% |
| CN1CCC2(CC1)CNC(=O)c1ccccc1O2 | -1.24% |
| O=C(N1CCCC1)N1CCN(c2ccc(Cl)nn2)C(=O)C1 | 7.33% |

| SMILES | cytotoxicity at 10 µM |
| --- | --- |
| O=C(O)c1sccc1Oc1ccc(NC(=O)C2CC2)cc1 | -4.77% |
| CCC1CCCN(S(=O)(=O)c2cnn(C)c2)C1 (stereo unspecified) | 12.9% |
| CC(OCC1CC1)C(=O)NCc1cccc(CN2CCN(C)CC2)c1 (stereo unspecified) | 0.193% |
| CS(=O)(=O)CCNC(=O)Nc1sc2ccccc2c1Cl | 41.7% |
| CCN(CC1CCOC1)C(=O)CCc1nc(C(C)(C)C)no1 (stereo unspecified) | -1.26% |
| Cc1cccc(OCC(=O)NS(=O)(=O)Cc2ccccc2)c1 | 0.224% |
| Cc1ccc(N2CCC(NC(C)c3cccs3)CC2)nc1 (stereo unspecified) | -9.64% |
| Cc1nc(CC(=O)NCCNc2nccc(C(F)(F)F)n2)cs1 | 14.3% |
| CCc1cnc(CN(C)C(=O)Nc2cnc3c(c2)c(C)nn3C)s1 | 2.37% |
| Cc1nn(C)c(C)c1C1CCCN1C(=O)c1ccc(C(N)=O)s1 (stereo unspecified) | -1.52% |
| COc1cc(Cl)ccc1C(=O)NCc1n[nH]c(C)n1 | -4.07% |
| CCc1c(NCc2ccc(F)cc2)cnn1CC(C)C | 3.66% |
| O=C(CCc1ccsc1)NCC1CCN(C2CC2)C1 (stereo unspecified) | 2.63% |
| Cc1nsc(N2CCN(CC(=O)N(C3CC3)C(C)C3CC3)CC2)n1 (stereo unspecified) | -12.4% |
| O=C(CCc1cccs1)Nc1ccnn1C1CCS(=O)(=O)C1 (stereo unspecified) | -19.8% |
| Cc1c(C(=O)N2CCCOCC2)nnn1-c1cccc2cnccc12 | 11.8% |
| Cc1c(C(=O)N2CC(O)C2)nnn1-c1cccc2cnccc12 | 3.04% |
| CS(=O)(=O)Cc1ccc(Cl)cc1NCc1cccc(F)c1F | 9.2% |
| CCc1nc(C(=O)N(CC)CC(=O)Nc2cc(Cl)ccc2C)c[nH]1 | 8.44% |
| COC(=O)CCSc1nncn1-c1ccc(OC)nc1 | -2.09% |
| CCN1CCC(NC(=O)NC2CCOc3ccc(Br)cc32)CC1 (stereo unspecified) | -1.15% |
| CCOC(C)c1nc(CN2CCC(NC(C)C)CC2)cs1 (stereo unspecified) | 1.1% |
| Cc1csc(CNC(=O)NCC(O)c2ccccc2)n1 (stereo unspecified) | 2.26% |

| SMILES | cytotoxicity at 10 µM |
| --- | --- |
| COC(=O)c1ccoc1CN(C)CC(=O)N(C)C | 3.39% |
| Cc1ccc(S(=O)(=O)NC(=O)COc2ccc(CC#N)cc2)s1 | 2.52% |
| COC(=O)c1cccc(CN(C)Cc2ncnn2C)c1C#N | -4.23% |
| c1ccc(Cn2cccn2)c(CNCc2cnc(N3CCCC3)nc2)c1 | -5.34% |
| CC(Cn1cccn1)NC(=O)N(C)Cc1cnn(C)c1 (stereo unspecified) | -5.17% |
| CCN(C(=O)c1cc(C)oc1C)C1CC1 | -5.89% |
| O=C(CN(CC1CCC1)CC(F)(F)F)N1CCOCC1 | -13.1% |
| CCCC1c2ccccc2CCN1CCS(C)(=O)=O (stereo unspecified) | -0.846% |
| COc1ccc(C)cc1CN(C)CCCNS(C)(=O)=O | -43.2% |
| Cn1cc(N2CCC(Nc3ccc4nccnc4n3)C2=O)cn1 (stereo unspecified) | -2.47% |
| COc1cc(N2CCC3(CC2)CN(C)C(=O)CO3)ncn1 | 6.5% |
| Cc1cccc(CN2CCn3cc(CNC(=O)CC4CC4)nc3C2)n1 | -73.2% |
| O=C(c1cccs1)N1CCc2ncc(Cn3cncn3)n2CC1 | -89.8% |
| Cn1cc(CN2CCCC3(CCN(c4cccnc4)C3=O)C2)cn1 (stereo unspecified) | -74.9% |
| CC(C)NC(=O)C1CN(C(=O)N2CCCC2)CC12CCOCC2 (stereo unspecified) | 1.08% |
| CCc1ncc2c(n1)CN(c1nccc(C3CCCC3)n1)C2 | -1.16% |
| Cc1ccc(CN2C[C@H]3OC(=O)N(Cc4ccccn4)[C@H]3C2)o1 | 4.16% |
| CSCc1noc(CNC(=O)C2CCN(C(=O)C3CC3)CC2)n1 | 11.5% |
| Cc1ccc(N2CCCN(CC3CC3)C(C(C)C)C2)nn1 (stereo unspecified) | 13.3% |
| CCCNc1ncc(C2CC(=O)NCc3nc4ccccn4c32)cn1 (stereo unspecified) | -3.69% |
| CN1CCCN(C[C@@H]2CN(C(=O)N3CCOCC3)C[C@@H]2CO)CC1 | -7.43% |
| Cc1cc(NC(C)Cc2cccnc2)n2nccc2n1 (stereo unspecified) | 3.01% |
| C=C(C)COc1cccc(CN(C)C(C)c2ccncn2)c1 (stereo unspecified) | -47.6% |

| SMILES | cytotoxicity at 10 µM |
| --- | --- |
| COc1nccnc1N1CCC2(CC1)[C@H](O)C[C@@H]2OCCN(C)C | 4.56% |
| Cc1ocnc1C(=O)N1CCCC1c1ccc(C(=O)N2CCSCC2)s1 (stereo unspecified) | -5.37% |
| O=C(c1ccc(-c2cccc3c2CCNC3)o1)N1CCCCC1 | 3.67% |
| CN1CCCC(CCC(=O)N2CCc3[nH]c(-c4ccccc4)nc3C2)C1 (stereo unspecified) | -4.13% |
| CCc1cc(N(C)CCc2c(C)n[nH]c2C)ncn1 | -4.45% |
| CCC(NC(=O)C1CCN(C(=O)C2CC2)CC1)c1cn2cccnc2n1 (stereo unspecified) | 0.0482% |
| c1cc(CN2CCCC2)cc(-n2ccnc2-c2ccncc2)c1 | -1.37% |
| Cc1ccccc1C(C(=O)NCCS(C)(=O)=O)N(C)C (stereo unspecified) | 11.2% |
| COCCNc1cc(-c2ccccc2S(N)(=O)=O)c2cc[nH]c2n1 | 6.68% |
| c1cnn(CCC2CCN(Cc3ccc4[nH]ccc4c3)CC2)c1 | -7.57% |
| O=C(CCn1cnnn1)N1CCCC(CO)(CCCc2ccccc2)C1 (stereo unspecified) | 2.74% |
| CCCOC1CCCN(Cc2nc(-c3cccs3)oc2C)C1 (stereo unspecified) | -53.1% |
| O=C(N[C@@H]1CCN(C(=O)c2ccc(F)cc2Cl)C[C@H]1O)c1ccccn1 | -0.0395% |
| CCCc1cc(NCc2nc(COC)no2)n2nccc2n1 | -0.916% |
| COC(=O)c1ccc(CNC(=O)Cc2csc(C(C)=O)c2)cc1 | 5.03% |
| CCOc1ccccc1CN(CC)Cc1ccc(S(C)(=O)=O)cc1 | -4.6% |
| CC(C)c1cc(=O)[nH]c(-c2ccccc2CN2CCCCCC2)n1 | -2.1% |
| O=C(NCc1ccoc1)c1ccc(C2CCCN2CC2CCOCC2)s1 (stereo unspecified) | 6.7% |
| COc1ccc(F)c(-c2cc(C)nc(N)n2)c1 | 5.47% |
| CS(=O)(=O)N1CCCn2nc(CNc3cc(C#N)ccn3)cc2C1 | -8.5% |
| COC(=O)c1cc(C)nc(N2CCN(Cc3cc(C(C)C)no3)CC2)n1 | 3.29% |
| CCc1cc(N[C@H]2CCC[C@H]2CO)n2nccc2n1 | -10.1% |
| Cc1cc(C(F)(F)F)cc(=O)n1Cc1nc(C(C)C)no1 | 0.9% |

| SMILES | cytotoxicity at 10 µM |
| --- | --- |
| CCN(Cc1ccc(S(C)(=O)=O)cc1)Cc1nc(COC)no1 | -10.8% |
| CC(C)n1ccnc1C1CCN(C(=O)c2ccc(SCCO)cc2)CC1 | -0.232% |
| Cc1ccc(CC(=O)N2CCCC(c3ccn[nH]3)C2)cn1 (stereo unspecified) | 0.691% |
| CNc1nc(CNC(=O)Nc2ccc([S+](C)[O-])c(F)c2)cs1 (stereo unspecified) | -12.2% |
| CC(C)c1nc(C2CCCN2C(=O)c2ccc(C#N)cn2)no1 (stereo unspecified) | -3.19% |
| Cc1nccn1C1CCCN(C(=O)COCC2CC2)C1 (stereo unspecified) | -11.7% |
| O=C(c1cccnc1N1CCCCC1)N1CCCC(n2ccnc2)C1 (stereo unspecified) | -14.4% |
| Cc1ccc(C)c(CNC(=O)NC(C)(C(=O)O)c2ccco2)c1 (stereo unspecified) | -10.8% |
| CN(Cc1cccc(F)c1)C1CCN(CCc2ccccn2)CC1 | -5.38% |
| CC(=O)NC1CCCN(C(=O)NCc2cccnc2N(C)C)C1 (stereo unspecified) | -1.97% |
| Cc1nc(C)n(CC2CN(c3ncnc4[nH]ccc34)CCO2)n1 (stereo unspecified) | 0.433% |
| Cc1ccc(-c2nc(CN3CCc4nn(C)c(=O)cc4C3)no2)cc1 | -8.38% |
| CC(C)c1nc(C2CCCN(C(=O)c3ccc4nccn4c3)C2)no1 (stereo unspecified) | -0.0722% |
| Cc1ccc(CN2CCCC3(CCN(S(C)(=O)=O)C3)C2)o1 (stereo unspecified) | 2.21% |
| COCCNC(=O)[C@H]1C[C@@H]2CCN(CCc3ccccc3)C[C@@H]2O1 | -74.5% |
| Cc1ccc(N2CCO[C@H]3CN(Cc4ccncc4)C[C@H]32)nn1 | 1.23% |
| Cn1cc(CN2CC[C@@H]3[C@@H]2CCN3C(=O)Cc2cccc(F)c2)cn1 | -80% |
| CN(Cc1cn2c(n1)CN(c1ncc(F)cn1)CC2)Cc1ccco1 | 3.96% |
| O=C(c1ccncc1F)N1C[C@@H]2CC[C@H]1CN(Cc1cccnc1)C2 | 3.01% |
